Measurements reported in ChEMBL document CHEMBL1140412, “F-18 stilbenes as PET imaging agents for detecting beta-amyloid plaques in the brain” (J Med Chem, 2005).

How the values were obtained:
[1] = Biodistribution in ICR mouse lung 2 min. after iv injection of [18F]-compound in 0.1% bovine serum albumin solution, n = 3; assay type: ADME, organism-based; conditions: in vivo
Outline: (§1)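 Male ICR mice (22-25 g) under isoflurane anesthesia received 0.15 mL of 0.1% BSA solution containing 5-10 μCi [¹⁸F]tracer by tail-vein injection; n = 3 per time point. Killed by cervical dislocation, organs removed, weighed and gamma-counted. %dose/g derived from sample counts vs. diluted initial dose; blood total activity assumed as 7% of body weight. Mean ± SD.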

[2] = Biodistribution in ICR mouse kidney 30 min. after iv injection of [18F]-compound in 0.1% bovine serum albumin solution, n = 3; assay type: ADME, organism-based; conditions: in vivo, 0.5 h; outline: as §1
[3] = Biodistribution in ICR mouse skin 2 hr after iv injection of [18F]-compound in 0.1% bovine serum albumin solution, n = 3; assay type: ADME, organism-based, Zone of skin; conditions: in vivo; outline: as §1
[4] = Biodistribution in ICR mouse liver 2 hr after iv injection of [18F]-compound in 0.1% bovine serum albumin solution, n = 3; assay type: ADME, organism-based; conditions: in vivo; outline: as §1
[5] = biological target: Amyloid-beta precursor protein (Homo sapiens, UniProt P05067); test: Inhibition constant for I-125-IMPY binding to amyloid plaques in Alzheimers disease brain homogenates; assay type: tissue-based
Outline: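 Competition binding in pooled postmortem AD cortical homogenates (dissected gray/white matter, ~100 mg wet tissue/ml PBS pH 7.4; 20-50 μg per tube). [¹²⁵I]IMPY at 0.04-0.06 nM; inhibitors 10^-5-10^-10 M in PBS with 0.1% BSA. Nonspecific binding with 600 nM IMPY. Incubated 2 hr at 37°C, GF/B filtration, PBS washes, gamma counting. Ki from nonlinear regression.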

[6] = Biodistribution in ICR mouse lung 30 min. after iv injection of [18F]-compound in 0.1% bovine serum albumin solution, n = 3; assay type: ADME, organism-based; conditions: in vivo, 0.5 h; outline: as §1
[7] = Biodistribution in ICR mouse muscle 2 min. after iv injection of [18F]-compound in 0.1% bovine serum albumin solution, n = 3; assay type: ADME, organism-based, Muscle tissue; conditions: in vivo; outline: as §1
[8] = Biodistribution in ICR mouse blood 2 hr after iv injection of [18F]-compound in 0.1% bovine serum albumin solution, n = 3; assay type: ADME, organism-based; conditions: in vivo; outline: as §1
[9] = Biodistribution in ICR mouse heart 2 hr after iv injection of [18F]-compound in 0.1% bovine serum albumin solution, n = 3; assay type: ADME, organism-based; conditions: in vivo; outline: as §1
[10] = Biodistribution in ICR mouse brain 30 min. after iv injection of [18F]-compound in 0.1% bovine serum albumin solution, n = 3; assay type: ADME, organism-based; conditions: in vivo, 0.5 h; outline: as §1
[11] = Biodistribution in ICR mouse muscle 2 hr after iv injection of [18F]-compound in 0.1% bovine serum albumin solution, n = 3; assay type: ADME, organism-based, Muscle tissue; conditions: in vivo; outline: as §1
[12] = Biodistribution in ICR mouse kidney 2 min. after iv injection of [18F]-compound in 0.1% bovine serum albumin solution, n = 3; assay type: ADME, organism-based; conditions: in vivo; outline: as §1
[13] = Biodistribution in ICR mouse liver 2 min. after iv injection of [18F]-compound in 0.1% bovine serum albumin solution, n = 3; assay type: ADME, organism-based; conditions: in vivo; outline: as §1
[14] = Biodistribution in ICR mouse blood 1 hr after iv injection of [18F]-compound in 0.1% bovine serum albumin solution, n = 3; assay type: ADME, organism-based; conditions: in vivo; outline: as §1
[15] = Biodistribution in ICR mouse bone 1 hr after iv injection of [18F]-compound in 0.1% bovine serum albumin solution, n = 3; assay type: ADME, organism-based, Bone element; conditions: in vivo; outline: as §1
[16] = Biodistribution in ICR mouse blood 30 min. after iv injection of [18F]-compound in 0.1% bovine serum albumin solution, n = 3; assay type: ADME, organism-based; conditions: in vivo, 0.5 h; outline: as §1
[17] = Biodistribution in ICR mouse spleen 1 hr after iv injection of [18F]-compound in 0.1% bovine serum albumin solution, n = 3; assay type: ADME, organism-based; conditions: in vivo; outline: as §1
[18] = Biodistribution in ICR mouse spleen 2 min. after iv injection of [18F]-compound in 0.1% bovine serum albumin solution, n = 3; assay type: ADME, organism-based; conditions: in vivo; outline: as §1
[19] = Biodistribution in ICR mouse heart 2 min. after iv injection of [18F]-compound in 0.1% bovine serum albumin solution, n = 3; assay type: ADME, organism-based; conditions: in vivo; outline: as §1
[20] = Biodistribution in ICR mouse kidney 1 hr after iv injection of [18F]-compound in 0.1% bovine serum albumin solution, n = 3; assay type: ADME, organism-based; conditions: in vivo; outline: as §1
[21] = Biodistribution in ICR mouse muscle 1 hr after iv injection of [18F]-compound in 0.1% bovine serum albumin solution, n = 3; assay type: ADME, organism-based, Muscle tissue; conditions: in vivo; outline: as §1
[22] = Biodistribution in ICR mouse skin 1 hr after iv injection of [18F]-compound in 0.1% bovine serum albumin solution, n = 3; assay type: ADME, organism-based, Zone of skin; conditions: in vivo; outline: as §1
[23] = Biodistribution in ICR mouse liver 30 min. after iv injection of [18F]-compound in 0.1% bovine serum albumin solution, n = 3; assay type: ADME, organism-based; conditions: in vivo, 0.5 h; outline: as §1
[24] = Biodistribution in ICR mouse skin 2 min. after iv injection of [18F]-compound in 0.1% bovine serum albumin solution, n = 3; assay type: ADME, organism-based, Zone of skin; conditions: in vivo; outline: as §1
[25] = Biodistribution in ICR mouse muscle 30 min. after iv injection of [18F]-compound in 0.1% bovine serum albumin solution, n = 3; assay type: ADME, organism-based, Muscle tissue; conditions: in vivo, 0.5 h; outline: as §1
[26] = Biodistribution in ICR mouse spleen 2 hr after iv injection of [18F]-compound in 0.1% bovine serum albumin solution, n = 3; assay type: ADME, organism-based; conditions: in vivo; outline: as §1
[27] = Biodistribution in ICR mouse heart 30 min. after iv injection of [18F]-compound in 0.1% bovine serum albumin solution, n = 3; assay type: ADME, organism-based; conditions: in vivo, 0.5 h; outline: as §1
[28] = Biodistribution in ICR mouse lung 2 hr after iv injection of [18F]-compound in 0.1% bovine serum albumin solution, n = 3; assay type: ADME, organism-based; conditions: in vivo; outline: as §1
[29] = Biodistribution in ICR mouse bone 2 min. after iv injection of [18F]-compound in 0.1% bovine serum albumin solution, n = 3; assay type: ADME, organism-based, Bone element; conditions: in vivo; outline: as §1
[30] = Biodistribution in ICR mouse lung 1 hr after iv injection of [18F]-compound in 0.1% bovine serum albumin solution, n = 3; assay type: ADME, organism-based; conditions: in vivo; outline: as §1
[31] = Biodistribution in ICR mouse brain 1 hr after iv injection of [18F]-compound in 0.1% bovine serum albumin solution, n = 3; assay type: ADME, organism-based; conditions: in vivo; outline: as §1
[32] = Biodistribution in ICR mouse liver 1 hr after iv injection of [18F]-compound in 0.1% bovine serum albumin solution, n = 3; assay type: ADME, organism-based; conditions: in vivo; outline: as §1
[33] = Biodistribution in ICR mouse kidney 2 hr after iv injection of [18F]-compound in 0.1% bovine serum albumin solution, n = 3; assay type: ADME, organism-based; conditions: in vivo; outline: as §1
[34] = Biodistribution in ICR mouse heart 1 hr after iv injection of [18F]-compound in 0.1% bovine serum albumin solution, n = 3; assay type: ADME, organism-based; conditions: in vivo; outline: as §1
[35] = Biodistribution in ICR mouse blood 2 min. after iv injection of [18F]-compound in 0.1% bovine serum albumin solution, n = 3; assay type: ADME, organism-based; conditions: in vivo; outline: as §1
[36] = Biodistribution in ICR mouse spleen 30 min. after iv injection of [18F]-compound in 0.1% bovine serum albumin solution, n = 3; assay type: ADME, organism-based; conditions: in vivo, 0.5 h; outline: as §1
[37] = Biodistribution in ICR mouse brain 2 hr after iv injection of [18F]-compound in 0.1% bovine serum albumin solution, n = 3; assay type: ADME, organism-based; conditions: in vivo; outline: as §1
[38] = Biodistribution in ICR mouse skin 30 min. after iv injection of [18F]-compound in 0.1% bovine serum albumin solution, n = 3; assay type: ADME, organism-based, Zone of skin; conditions: in vivo, 0.5 h; outline: as §1
[39] = Biodistribution in ICR mouse bone 2 hr after iv injection of [18F]-compound in 0.1% bovine serum albumin solution, n = 3; assay type: ADME, organism-based, Bone element; conditions: in vivo; outline: as §1
[40] = Biodistribution in ICR mouse brain 2 min. after iv injection of [18F]-compound in 0.1% bovine serum albumin solution, n = 3; assay type: ADME, organism-based; conditions: in vivo; outline: as §1
[41] = Biodistribution in ICR mouse bone 30 min. after iv injection of [18F]-compound in 0.1% bovine serum albumin solution, n = 3; assay type: ADME, organism-based, Bone element; conditions: in vivo, 0.5 h; outline: as §1

Chain of Amyloid-beta precursor protein (P05067 whole entry): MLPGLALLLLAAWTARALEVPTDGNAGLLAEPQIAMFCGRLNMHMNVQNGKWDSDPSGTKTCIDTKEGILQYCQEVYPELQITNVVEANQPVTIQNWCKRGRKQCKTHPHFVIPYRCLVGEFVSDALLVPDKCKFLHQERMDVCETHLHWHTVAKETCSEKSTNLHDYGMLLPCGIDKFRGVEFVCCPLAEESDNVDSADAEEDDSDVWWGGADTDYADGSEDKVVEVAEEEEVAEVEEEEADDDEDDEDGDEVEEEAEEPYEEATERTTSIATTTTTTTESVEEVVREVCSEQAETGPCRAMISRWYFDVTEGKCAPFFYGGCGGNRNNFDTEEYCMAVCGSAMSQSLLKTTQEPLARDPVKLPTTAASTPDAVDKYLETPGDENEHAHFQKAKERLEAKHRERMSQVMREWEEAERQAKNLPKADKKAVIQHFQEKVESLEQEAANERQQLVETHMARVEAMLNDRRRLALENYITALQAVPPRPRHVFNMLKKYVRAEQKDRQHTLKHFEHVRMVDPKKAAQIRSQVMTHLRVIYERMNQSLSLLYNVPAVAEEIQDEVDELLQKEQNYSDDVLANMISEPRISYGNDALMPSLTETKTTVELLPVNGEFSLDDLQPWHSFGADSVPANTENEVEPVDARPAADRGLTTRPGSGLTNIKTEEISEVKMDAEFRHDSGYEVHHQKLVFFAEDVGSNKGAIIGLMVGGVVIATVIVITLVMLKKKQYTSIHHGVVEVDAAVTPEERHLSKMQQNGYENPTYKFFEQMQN

Structure (SMILES): CN(C)c1ccc(/C=C/c2ccc(OCC(CO)C[18F])cc2)cc1 (stereo not given)
- Biodistribution [1]: 93.4 %Dose/g
- Biodistribution [2]: 4.64 %Dose/g
- Biodistribution [3]: 1 %Dose/g
- Biodistribution [4]: 9.51 %Dose/g
- Ki [5]: 15 nM
- Biodistribution [6]: 12.93 %Dose/g
- Biodistribution [7]: 0.84 %Dose/g
- Biodistribution [8]: 1.18 %Dose/g
- Biodistribution [9]: 0.91 %Dose/g
- Biodistribution [10]: 5.21 %Dose/g
- Biodistribution [11]: 0.66 %Dose/g
- Biodistribution [12]: 13.32 %Dose/g
- Biodistribution [13]: 14.13 %Dose/g
- Biodistribution [14]: 1.51 %Dose/g
- Biodistribution [15]: 6.5 %Dose/g
- Biodistribution [16]: 1.65 %Dose/g
- Biodistribution [17]: 1.24 %Dose/g
- Biodistribution [18]: 4.43 %Dose/g
- Biodistribution [19]: 10.43 %Dose/g
- Biodistribution [20]: 2.97 %Dose/g
- Biodistribution [21]: 1.22 %Dose/g
- Biodistribution [22]: 1.65 %Dose/g
- Biodistribution [23]: 14.65 %Dose/g
- Biodistribution [24]: 0.67 %Dose/g
- Biodistribution [25]: 1.53 %Dose/g
- Biodistribution [26]: 0.99 %Dose/g
- Biodistribution [27]: 2.76 %Dose/g
- Biodistribution [28]: 3.74 %Dose/g
- Biodistribution [29]: 1.57 %Dose/g
- Biodistribution [30]: 5 %Dose/g
- Biodistribution [31]: 2.97 %Dose/g
- Biodistribution [32]: 13.46 %Dose/g
- Biodistribution [33]: 2.19 %Dose/g
- Biodistribution [34]: 1.45 %Dose/g
- Biodistribution [35]: 1.79 %Dose/g
- Biodistribution [36]: 2.45 %Dose/g
- Biodistribution [37]: 1.37 %Dose/g
- Biodistribution [38]: 1.69 %Dose/g
- Biodistribution [39]: 8.63 %Dose/g
- Biodistribution [40]: 5.55 %Dose/g
- Biodistribution [41]: 2.06 %Dose/g

Structure (SMILES): Nc1ccc(/C=C/c2ccc(O)cc2)cc1
- Ki [5]: 95 nM

Structure (SMILES): Cc1ccc(S(=O)(=O)OCC(CO)COc2ccc(/C=C/c3ccc(N(C)C)cc3)cc2)cc1 (stereo not given)
- Ki [5]: 150 nM

Structure (SMILES): CN(C)c1ccc(/C=C/c2ccc(OCC(CO)Cc3ccc(Br)cc3)cc2)cc1 (stereo not given)
- Ki [5]: 80 nM

Structure (SMILES): CN(C)c1ccc(/C=C/c2ccc(OCC(CO)CO)cc2)cc1
- Ki [5]: 38 nM
